Measurements as given in ChEMBL document CHEMBL1157080 (Eur J Med Chem, 2010).

Tests used:
[1] = molecular target: T1, cGMP-specific 3',5'-cyclic phosphodiesterase (Homo sapiens, UniProt O76074); assay: Inhibition of human recombinant PDE5 after 1.5 hrs by fluorescent polarization assay
Outline: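 Purified PDE5 (5 μ/mL) treated with compound or vehicle plus 50 nM TAMRA-cGMP, incubated 1.5 h at 30 °C. IMAP binding reagent was then added for 30 min at 30 °C and fluorescence polarization read.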

[2] = molecular target: T1, cGMP-specific 3',5'-cyclic phosphodiesterase; assay: Inhibition of human recombinant PDE5 at 100 uM after 1.5 hrs by fluorescent polarization assay
Outline: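 Single 100 μM screening dose, run in triplicate. Purified PDE5 with 50 nM TAMRA-cGMP, 1.5 h at 30 °C, then IMAP binding reagent for 30 min at 30 °C. Percent inhibition from fluorescence polarization.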

HT-29 [3] = assay: Growth inhibition of human HT-29 cells after 72 hrs by cell titer glo assay; assay type: functional, cell-based; details: HT-29, 72 h
HT-29 [4] = assay: Growth inhibition of human HT-29 cells at 100 uM after 72 hrs by cell titer glo assay; assay type: functional; details: HT-29, 72 h, read-out: GI
Outline: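 HT-29 cells in RPMI 1640/5% FBS, >95% viable at harvest, seeded 5000 cells/well and incubated 18–24 h before dosing at a single 100 μM screening dose (final DMSO 0.1%). Percent growth inhibition from CellTiter-Glo luminescence 72 h after treatment, triplicate wells.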

IC50 [1]	Inhibition [2]	IC50 (HT-29 [3])	SMILES	inhibition of growth at 100 µM (HT-29 [4])
29 µM	86%	1.6 µM	COC(=O)[C@H]1Cc2c([nH]c3ccccc23)[C@@H](c2ccccc2Br)N1C(=O)CCl	–
0.06 µM	97.6%	25.5 µM	CN1CC(=O)N2[C@H](c3ccccc3Br)c3[nH]c4ccccc4c3C[C@H]2C1=O	–
–	91.7%	–	CCN1CC(=O)N2[C@@H](c3ccccc3Br)c3[nH]c4ccccc4c3C[C@@H]2C1=O	65.6%
–	69.4%	> 100 µM	O=C1[C@H]2Cc3c([nH]c4ccccc34)[C@H](c3ccccc3Br)N2C(=O)CN1Cc1ccccc1	–
–	21.5%	78 µM	COC(=O)[C@H]1Cc2c([nH]c3ccccc23)[C@H](c2ccccc2Br)N1	85%
–	97%	> 100 µM	CCN1CC(=O)N2[C@H](c3ccccc3Br)c3[nH]c4ccccc4c3C[C@@H]2C1=O	–
–	89.2%	–	CCN1CC(=O)N2[C@H](c3ccccc3Br)c3[nH]c4ccccc4c3C[C@H]2C1=O	47.2%
2.8 µM	92.7%	27 µM	CN1CC(=O)N2[C@@H](c3ccccc3Br)c3[nH]c4ccccc4c3C[C@H]2C1=O	76.1%
5.6 µM	85.5%	48 µM	COC(=O)[C@H]1Cc2c([nH]c3ccccc23)[C@@H](c2ccccc2Br)N1	89%
–	69.1%	> 100 µM	CCCCN1CC(=O)N2[C@@H](c3ccccc3Br)c3[nH]c4ccccc4c3C[C@H]2C1=O	–
0.038 µM	99.5%	20 µM	CCN1C(=O)[C@@H]2Cc3c([nH]c4ccccc34)[C@@H](c3ccccc3Br)N2C1=O	69.8%
0.04 µM	100%	> 100 µM	O=C1[C@@H]2Cc3c([nH]c4ccccc34)[C@@H](c3ccccc3Br)N2C(=O)CN1Cc1ccccc1	–
–	46%	26 µM	COC(=O)[C@@H]1Cc2c([nH]c3ccccc23)[C@H](c2ccccc2Br)N1	92.8%
–	47.9%	–	COC(=O)[C@@H]1Cc2c([nH]c3ccccc23)[C@@H](c2ccccc2Br)N1C(=O)CCl	–
88 µM	75.5%	–	CN1CC(=O)N2[C@@H](c3ccccc3Br)c3[nH]c4ccccc4c3C[C@@H]2C1=O	61.7%
4 µM	93%	–	CCN1C(=O)[C@H]2Cc3c([nH]c4ccccc34)[C@H](c3ccccc3Br)N2C1=O	65.1%
–	48.7%	> 100 µM	O=C1[C@@H]2Cc3c([nH]c4ccccc34)[C@H](c3ccccc3Br)N2C(=O)CN1Cc1ccccc1	–
–	90.3%	–	CCN1CC(=O)N2[C@@H](c3ccccc3Br)c3[nH]c4ccccc4c3C[C@H]2C1=O	–
–	35.8%	4.1 µM	COC(=O)[C@@H]1Cc2c([nH]c3ccccc23)[C@H](c2ccccc2Br)N1C(=O)CCl	–
74 µM	82.8%	> 100 µM	CCN1C(=O)[C@H]2Cc3c([nH]c4ccccc34)[C@H](c3ccccc3Br)N2C1=S	–
3.1 µM	91.1%	–	COC(=O)[C@@H]1Cc2c([nH]c3ccccc23)[C@@H](c2ccccc2Br)N1	57.5%
3.4 µM	91.9%	–	O=C1[C@H]2Cc3c([nH]c4ccccc34)[C@@H](c3ccccc3Br)N2C(=O)CN1Cc1ccccc1	34.2%
–	47.9%	> 100 µM	COC(=O)[C@H]1Cc2c([nH]c3ccccc23)[C@H](c2ccccc2Br)N1C(=O)CCl	–
–	66.7%	–	CCCCN1CC(=O)N2[C@@H](c3ccccc3Br)c3[nH]c4ccccc4c3C[C@@H]2C1=O	50.2%
0.26 µM	99.7%	–	CCCCN1CC(=O)N2[C@H](c3ccccc3Br)c3[nH]c4ccccc4c3C[C@@H]2C1=O	55.7%
6.1 µM	93.5%	22.5 µM	CCN1C(=O)[C@@H]2Cc3c([nH]c4ccccc34)[C@@H](c3ccccc3Br)N2C1=S	–
0.29 µM	98.7%	21 µM	CCN1C(=O)[C@H]2Cc3c([nH]c4ccccc34)[C@@H](c3ccccc3Br)N2C1=O	79.5%
0.1 µM	96%	–	CN1CC(=O)N2[C@H](c3ccccc3Br)c3[nH]c4ccccc4c3C[C@@H]2C1=O	50.4%
0.64 µM	89.5%	24 µM	CCN1C(=O)[C@@H]2Cc3c([nH]c4ccccc34)[C@H](c3ccccc3Br)N2C1=O	77.9%
0.05 µM	93.8%	> 100 µM	CCCCN1CC(=O)N2[C@H](c3ccccc3Br)c3[nH]c4ccccc4c3C[C@H]2C1=O	–

SMILES	IC50 [1]	Inhibition [2]	IC50 (HT-29 [3])	inhibition of growth at 100 µM (HT-29 [4])
CN1CC(=O)N2[C@H](c3ccc4c(c3)OCO4)c3[nH]c4ccccc4c3C[C@@H]2C1=O	–	100%	> 100 µM	–
